Source: PubChem BioAssay (The Scripps Research Institute Molecular Screening Center)
Sampled rows, rich in hits. Any-hit rate of the full collection: about 3%.
HTR1E agonist: agonists of human 5-HT1E serotonin receptor; P28566; CHO 5-HT1E Ga15 NFAT-bla reporter, FRET; 0% DMSO wells, 100% control agonist wells; activation, % at 6 µM; 65,000 tested, 0.69% active; AID 574;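 active = activation above a set limit, the screen-wide mean activation plus 3 SD, cut at about 8.5% in these data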;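 note: 100% = positive control agonist at 1 µM giving full maximal response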
S1P3 ag: activates the human S1P3 receptor | Q99500 | S1P3 NFAT-BLA reporter cells, agonism, FRET ratio; relative to 1 µM S1P, basal subtracted | activation, % at 4.5 µM | 60,000 tested, 0.1% active | AID 373;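 active = activation above the screen-wide mean plus 3 SD, cut at about 4.5% in these data, passing the limit was not always enough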
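material = human S1P3 NFAT-BLA reporter CHO cells | schedule = 4 h compound at 37 °C, 2 h substrate at RT | measured by = fluorescent BLA substrate, ex 405 nm, em 460/535 nm ratio | controls = 1 µM S1P reference | replication = primary once, confirmation triplicate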
HTR1A agonist: 5-HT1a (human) receptor agonism. P08908. CHO 5-HT1a Ga15 NFAT-bla reporter, FRET ratio; 0% basal, 100% maximal reference agonist. activation, % at 10 µM. 65,000 tested, 0.56% active. AID 567;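 active = activation above the screen-wide mean activation plus 3 SD, cut at about 19% in these data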;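 note: 0% = DMSO wells and 100% = 5-CT at EC100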
S1P1 ag-PAM: agonists and agonism potentiators of human S1P1 receptor; P21453; S1P1 CRE-bla cells, forskolin, beta-lactamase FRET, potentiator mode; S1P1 agonist co-added at EC20, 2 nM; 100% = saturating reference agonist, 0% = basal; activation, % at 9.5 µM; 56,000 tested, 0.57% active;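 active = activation above a cutoff set at the mean activation of all tested compounds plus 3 SD, cut at about 54% in these data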;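 note: forskolin at 4 µM as EC80 and the EC20 agonist is SEW2871; 100% = SEW2871 at its EC100 plus forskolin at EC80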
Target sequence (P21453 whole entry, looked up): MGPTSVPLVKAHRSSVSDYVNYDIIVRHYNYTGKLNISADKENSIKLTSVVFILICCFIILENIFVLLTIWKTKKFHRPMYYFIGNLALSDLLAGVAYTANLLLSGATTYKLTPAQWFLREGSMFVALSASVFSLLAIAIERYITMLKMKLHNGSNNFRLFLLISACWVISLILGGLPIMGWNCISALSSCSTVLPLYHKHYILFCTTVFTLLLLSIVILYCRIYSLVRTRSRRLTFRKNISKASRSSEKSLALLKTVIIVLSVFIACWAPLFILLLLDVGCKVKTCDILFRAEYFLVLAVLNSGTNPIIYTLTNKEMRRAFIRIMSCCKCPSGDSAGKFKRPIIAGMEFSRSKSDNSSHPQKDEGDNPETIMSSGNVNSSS
HTR1E antagonist: 5-HT1E (human) receptor antagonism. 65,000 tested, 0.99% active. inhibition, % at 6 µM. CHO 5-HT1E Ga15 NFAT-bla reporter, FRET, antagonist;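 active = inhibition above a set limit, the mean inhibition across every tested compound plus 3 SD, cut at about 29% in these data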;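 note: signal is the 460 over 535 nm emission ratio of beta-lactamase substrate; 0% = agonist plus DMSO wells and 100% = wells without agonist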
5HT1a antag: 5-HT1a (human) receptor antagonism | P08908 | CHO 5-HT1a Ga15 NFAT-bla reporter, antagonist mode | inhibition, % at 10 µM | 62,000 tested, 0.68% active | AID 612;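 active = inhibition above the mean of all tested compounds plus 3 SD, cut at about 43% in these data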;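 note: receptor stimulated by 5-CT agonist at 100 nM near EC80; beta-lactamase reporter measured by ratiometric fluorescence of a cleavable substrate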
* hit, by the source's call; . = not tested or not shown.

SMILES	HTR1E agonist	S1P3 ag	HTR1A agonist	S1P1 ag-PAM	HTR1E antagonist	5HT1a antag
CCOC(=O)c1[nH]c2ccc(OC)cc2c1NC(=O)OC	0	0	-3	-6	-9	5
CN(CC(=O)NCc1cccc(F)c1)C(=O)c1ccco1	0	0	-3	2	-2	-11
CCOC(=O)C1=C(C)NC(=O)NC1c1cc(C)sc1C (centres undefined)	0	-1	1	-10	4	-3
CC(=O)c1c(C)[nH]c(C(=O)OCCCCN2C(=O)c3ccccc3C2=O)c1C	0	-2	4	97*	15	7
CCOc1ccccc1OCC(O)CNC (centres undefined)	2	0	0	17	-1	-8
COc1ccc(C2C=C(c3ccc(Br)s3)Nc3ncnn32)cc1OC (centres undefined)	0	0	-2	-29	34*	34
NC(=O)c1ccc(OCC(F)(F)C(F)(F)C(F)(F)C(F)(F)C(F)(F)C(F)F)cc1	-2	-1	-2	63*	9	17
COc1ccc(-n2nnnc2S(=O)(=O)CC(=O)N2CCCCC2)cc1	-1	-2	-1	110	69*	92*
C=CCc1ccccc1OCC(O)CN(C(C)C)C(C)C (centres undefined)	19*	0	-2	-12	-1	13
CCCNC(=O)Nc1cc(C)on1	1	0	257*	8	5	-6
CCOC(=O)c1c(NC(=O)CSc2nnc(-c3cccnc3)o2)sc(C(C)=O)c1C	0	-2	-1	5	30*	0
Nc1nc(CSc2nc3ccccc3[nH]2)nc(N2CCOCC2)n1	0	0	-4	-72	9	-6
Cc1cccc(NC(=O)Nc2cccc(C#N)c2)n1	0	-1	0	-31	-6	27
CN1CCN(c2nc(N3CCN(c4ccccc4)CC3)ncc2F)CC1	35*	-1	-1	-31	9	11
CCOC(=O)c1cc2c(ccn2C)n1CC(=O)N1CCN(c2ccccc2)CC1	0	0	-2	12	-14	4
CC(C)C1N(c2ccccc2)C(N)=C(C#N)C1(C#N)C#N (centres undefined)	0	0	2	1	33*	-6
O=C(Nc1ccc(N2CCOCC2)cc1)c1cnsn1	-1	-2	-2	13	1	-14
COCCNC(=O)C(c1ccc(C)o1)N(C(=O)c1snc(C(N)=O)c1N)c1cc(C)cc(C)c1 (centres undefined)	0	1	5	9	2	9
COc1ccc(-n2c(SCC(=O)N3CCN(c4ccccc4)CC3)nc3c(c2=O)SCC3)cc1	1	-1	2	10	-14	-15
Cn1c2ccc(Cl)cc2c2nc3ccccc3nc21	0	1	2	-104	37*	10
CCOC(=O)c1ccccc1NC(=O)Cn1c(-c2nonc2N)nc2ccccc21	-2	-2	-2	-19	74*	80*
CC(C)(C)NC(=O)NC(=O)COC(=O)c1ccco1	0	.	2	.	-3	-8
CC1c2[nH]c3ccccc3c2CCN1C(=O)Nc1ccccc1 (centres undefined)	1	0	-3	15	5	30
COc1cccc(N2CCN(C(=O)c3ccc(=O)oc3)CC2C)c1 (centres undefined)	12*	-4	2	-7	1	.
CCC(=O)N1CN(S(=O)(=O)c2ccc(C)cc2)CC1C (centres undefined)	-1	0	2	-8	-7	0
SMILES	HTR1E agonist	S1P3 ag	HTR1A agonist	S1P1 ag-PAM	HTR1E antagonist	5HT1a antag
O=C(CN1CCC(NC(=O)c2cccc(F)c2)CC1)NCc1ccccc1F	-2	.	27*	.	5	-7
COc1ccccc1-c1cc(C(F)(F)F)nc(S(=O)(=O)CCCC(=O)N2CCCCC2C)n1 (centres undefined)	4	0	5	3	2	64*
CCOC(=O)N1CCN(Cc2nc(N)nc(Nc3ccc(Oc4ccccc4)cc3)n2)CC1	1	0	1	.	5	-8
CC(=O)NCc1cn2c(C)csc2n1	0	0	1	-6	-19	-9
CCOC(=O)N1CCN(CC(O)c2ccc3cc[nH]c3c2)CC1 (centres undefined)	-1	23	1	-5	2	2
Cc1ccc(CCP(=O)(O)CN2CCCCC2)cn1	-1	1	-3	-26	-2	-11
O=C(Nc1ccc2c(c1)OCO2)c1cccc2c1C(=O)N(Cc1cccnc1)C2	1	0	-1	-9	1	-10
CCOC(=O)c1ccc(N=c2sc(C(=O)OC)cc(=O)n2C2CC2)cc1	1	1	1	-21	2	-13
COCC(=O)Nc1cccc(Br)c1	0	1	20*	.	-9	1
CCOC(=O)CNc1nnc(SCC(=O)OCC)[nH]c1=O	0	-1	-1	0	1	2
CC(C)c1ccc(OCc2nc(-c3ccccn3)no2)c(Br)c1	1	-2	5	86*	-13	-20
Cc1nc2c(C(=O)NCCC3=CCCCC3)c[nH]n2c(=O)c1Cl	1	.	2	.	-9	-3
COCCNS(=O)(=O)c1cccc2cccnc12	0	-1	-3	-4	-3	6
CCCOC(=O)c1ccc(Oc2cn[nH]c2-c2ccc(OC)cc2O)cc1	-1	-1	0	36	26	46*
Cc1cc(C(=O)Nc2c(F)cc(F)cc2Br)no1	0	-1	0	9	-2	4
COC(=O)CS(=O)(=O)c1nnc([C@H](Cc2ccccc2)NC(=O)OC(C)(C)C)o1	0	-1	-7	56*	29*	33
O=C(CSc1n[nH]c(-c2ccco2)n1)N1c2ccccc2Sc2ccccc21	-1	0	-1	23	37*	30
CCC(=O)NCCc1cc2cc(C)c(C)cc2[nH]c1=O	0	-1	224*	-18	-1	1
Cc1cc(C(C)(C)C)cc(C)c1CC1=NCCN1	89*	-4	43*	18	-3	.
